# Experimental data as given in ChEMBL document CHEMBL1145185, “Novel inhibitors of human histone deacetylases: design, synthesis, enzyme inhibition, and cancer cell growth inhibition of SAHA-based non-hydroxamates” (J Med Chem, 2005).
# Target: Histone deacetylase
# Test: Inhibitory concentration against human histone deacetylase
# Type: protein assay
# Settings: not given
row,SMILES,IC50
1,O=C(CCCCCCS)Nc1nc2ccccc2s1,0.34 µM
2,CNC(=O)C(=O)CCCCCCC(=O)Nc1ccccc1,0.34 µM
3,CSCCCCCCC(=O)Nc1ccccc1,> 100 µM
4,O=C(CCCCCCS(=O)(=O)NO)Nc1ccccc1,> 100 µM
5,O=C(CO)NCCCCCC(=O)Nc1ccccc1,> 100 µM
6,C#CCNCCCCCC(=O)Nc1ccccc1,> 100 µM

# The next lines start with the values.
row,IC50,SMILES
1,> 100 µM,C#CCN(CC#C)CCCCCC(=O)Nc1ccccc1
2,2.8 µM,O=CN(O)CCCCCCCC(=O)Nc1ccccc1
3,> 100 µM,NCC(=O)NCCCCCC(=O)Nc1ccccc1

# Same assay, conditions: read-out: IC50
row,SMILES,IC50
1,O=C(CCCCCCS)Nc1ccc(-c2ccccc2)cc1,1.1 µM
2,O=C(NCCCCCCS)c1ccc2ccccc2c1,0.085 µM
3,CN(C)c1ccc(NC(=O)CCCCCCS)cc1,1.2 µM
4,SCCCCCCOc1ccccc1,11 µM
5,O=C(NCCCCCCS)c1ccccc1,0.36 µM
6,O=C(CCCCCCS)Nc1cccnc1,0.11 µM
7,O=C(CCCCCCS)Nc1cccc(-c2ccccc2)c1,0.075 µM
8,O=C(CCCCCCS)Nc1cccc(Oc2ccccc2)c1,0.21 µM

# Now from value to compound:
row,IC50,SMILES
1,0.62 µM,O=C(CCCCCCS)Nc1ccc(Oc2ccccc2)cc1
2,0.1 µM,O=C(NCCCCCCS)c1cc2ccccc2[nH]1
3,0.17 µM,O=C(CCCCCCS)Nc1nc(-c2ccccc2)cs1
4,0.61 µM,CN(C)c1ccc(C(=O)NCCCCCCS)cc1

# Test system: not listed separately
# Test: Effective Concentration of compound to inhibit the growth of human RXF-631L cells
# Type: functional, cell-based
# Settings: not given
row,SMILES,EC50
1,CC(C)C(=O)SCCCCCCC(=O)Nc1nc(-c2ccccc2)cs1,2.4 µM

# Test system: NCI-H460
# Test: Inhibition of human lung cancer NCI-H460 cell growth
# Type: functional, cell-based
# Settings: not given
# Summary of the method: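 Cells seeded at 1500/well, 37 °C; after 24 h exposed to compounds at various concentrations in 10% FBS RPMI-1640, 37 °C, 5% CO₂, 48 h. Stained with 0.5 mg/mL methylene blue, room temperature, 30 min; dye dissolved in 3% aqueous HCl, absorbance at 660 nm. EC₅₀ reported as mean of at least two experiments.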
row,SMILES,EC50
1,CCC(=O)SCCCCCCC(=O)Nc1ccccc1,28 µM
2,CC(C)C(=O)SCCCCCCC(=O)Nc1cccc(Oc2ccccc2)c1,25 µM
3,O=C(CCCCCCSSCCCCCCC(=O)Nc1ccccc1)Nc1ccccc1,> 50 µM
4,CC(C)C(=O)SCCCCCCC(=O)Nc1cnc2ccccc2c1,8 µM
5,CC(C)(C)C(=O)SCCCCCCC(=O)Nc1ccccc1,> 50 µM
6,CC(C)(C)C(=O)OCSCCCCCCC(=O)Nc1ccccc1,25 µM
7,CC(C)C(=O)SCCCCCCC(=O)Nc1cccc(-c2ccccc2)c1,2.8 µM
8,CC(=O)SCCCCCCC(=O)Nc1ccccc1,36 µM
9,O=C(CCCCCCSC(=O)c1ccc([N+](=O)[O-])cc1)Nc1ccccc1,24 µM

# Further lines, results first:
row,EC50,SMILES
1,12 µM,CC(C)C(=O)SCCCCCCNC(=O)c1cc2ccccc2[nH]1
2,4.1 µM,CC(C)C(=O)SCCCCCCNC(=O)c1cc2ccccc2o1
3,27 µM,O=C(CCCCCCSC(=O)C1CC1)Nc1ccccc1
4,21 µM,O=C(CCCCCCSC(=O)C1CCCC1)Nc1ccccc1
5,22 µM,CCCC(=O)SCCCCCCC(=O)Nc1ccccc1
6,9.5 µM,CC(C)C(=O)SCCCCCCC(=O)Nc1nc2ccccc2s1
7,2.9 µM,CC(C)C(=O)SCCCCCCC(=O)Nc1cccnc1
8,12 µM,CC(C)C(=O)SCCCCCCNC(=O)c1ccc2ccccc2c1

# Target: Histone deacetylase (Homo sapiens) (UniProt Q13547+O15379+Q9UBN7+Q92769+Q9UQL6+Q8WUI4+Q9BY41+Q96DB2+P56524+Q9UKV0+Q969S8)
# Settings: at 100 µM
row,inhibition,SMILES
1,0%,C#CCN(CC#C)CCCCCC(=O)Nc1ccccc1
2,11%,CSCCCCCCC(=O)Nc1ccccc1
3,14%,O=C(CCCCCCS(=O)(=O)NO)Nc1ccccc1
4,85%,CC(=O)SCCCCCCC(=O)Nc1ccccc1
5,14%,C#CCNCCCCCC(=O)Nc1ccccc1
